{
  "source": "ChEMBL document CHEMBL1123923",
  "about": "“Steroidal silicon side-chain analogues as potential antifertility agents” (1987)",
  "data": [
    {"organism": "Rattus norvegicus", "experiment": "Antifertility activity measured as minimum protective dose for prevention of pregnancy in rats", "assay_type": "functional", "parameters": "unit not given here", "procedure,_shortened": "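Oral dosing in adult cycling female rats selected in the proestrous phase, 10 animals per dose, with treatment starting on the day of proestrus.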", "values": [
      {"compound": "CC(C)(C)C#C[C@]1(O)CC[C@H]2[C@@H]3CCc4cc(O)ccc4[C@H]3CC[C@@]21C", "Antifertility potency": 1},
      {"compound": "CC(Cl)[Si](C)(C)C#C[C@]1(O)CC[C@H]2[C@@H]3CCc4cc(O)ccc4[C@H]3CC[C@@]21C", "note": "(some centres undefined)", "Antifertility potency": 300},
      {"compound": "CCCC(=O)Oc1ccc2c(c1)CC[C@@H]1[C@@H]2CC[C@@]2(C)[C@H]1CC[C@]2(C#C[Si](CC)(CC)CC)OC(=O)CCC", "Antifertility potency": 40},
      {"compound": "CCCC(=O)Oc1ccc2c(c1)CC[C@@H]1[C@@H]2CC[C@@]2(C)[C@H]1CC[C@@]2(O)C#C[Si](CC)(CC)CC", "Antifertility potency": 300},
      {"compound": "CC[SiH](C#C[C@]1(O)CC[C@H]2[C@@H]3CCc4cc(O)ccc4[C@H]3CC[C@@]21C)CC", "Antifertility potency": 600},
      {"compound": "C[C@]12CC[C@@H]3c4ccc(O)cc4CC[C@H]3[C@@H]1CC[C@@]2(O)C#C[Si](C)(C)c1ccccc1", "Antifertility potency": 33},
      {"compound": "CCC[Si](C)(C)C#C[C@]1(O)CC[C@H]2[C@@H]3CCc4cc(O)ccc4[C@H]3CC[C@@]21C", "Antifertility potency": 300},
      {"compound": "C[C@]12CC[C@@H]3c4ccc(O)cc4CC[C@H]3[C@@H]1CC[C@@]2(O)C#C[Si](c1ccccc1)(c1ccccc1)c1ccccc1", "Antifertility potency": 0},
      {"compound": "CC[Si](C)(C#C[C@]1(O)CC[C@H]2[C@@H]3CCc4cc(O)ccc4[C@H]3CC[C@@]21C)CC", "Antifertility potency": 600},
      {"compound": "CC[Si](C#C[C@]1(O)CC[C@H]2[C@@H]3CCc4cc(OC(C)=O)ccc4[C@H]3CC[C@@]21C)(CC)CC", "Antifertility potency": 600},
      {"compound": "CCC(C)[Si](C)(C)C#C[C@]1(O)CC[C@H]2[C@@H]3CCc4cc(O)ccc4[C@H]3CC[C@@]21C", "note": "(some centres undefined)", "Antifertility potency": 300},
      {"compound": "CC[Si](C#C[C@]1(O)CC[C@H]2[C@@H]3CCc4cc(O)ccc4[C@H]3CC[C@@]21C)(CC)c1ccccc1", "Antifertility potency": 150},
      {"compound": "C[C@]12CC[C@@H]3c4ccc(O)cc4CC[C@H]3[C@@H]1CC[C@@]2(O)C#C[Si](C)(C)CCCCl", "Antifertility potency": 200},
      {"compound": "C=C([C@]1(O)CC[C@H]2[C@@H]3CCc4cc(O)ccc4[C@H]3CC[C@@]21C)[Si](CC)(CC)CC", "Antifertility potency": 4},
      {"compound": "CC[Si](C#C[C@]1(O)CC[C@H]2[C@@H]3CCc4cc(O)ccc4[C@H]3CC[C@@]21C)(CC)CC", "Antifertility potency": 600},
      {"compound": "CC[Si](/C=C/[C@]1(O)CC[C@H]2[C@@H]3CCc4cc(O)ccc4[C@H]3CC[C@@]21C)(CC)CC", "Antifertility potency": 1.31},
      {"compound": "CC[Si](C#C[C@]1(O)CC[C@H]2[C@@H]3CCc4cc(O)ccc4[C@H]3CC[C@@]21C)(C#C[C@]1(O)CC[C@H]2[C@@H]3CCc4cc(O)ccc4[C@H]3CC[C@@]21C)CC", "Antifertility potency": 0},
      {"compound": "CC(C)[Si](C)(C)C#C[C@]1(O)CC[C@H]2[C@@H]3CCc4cc(O)ccc4[C@H]3CC[C@@]21C", "Antifertility potency": 300},
      {"compound": "C=CC[Si](C)(C)C#C[C@]1(O)CC[C@H]2[C@@H]3CCc4cc(O)ccc4[C@H]3CC[C@@]21C", "Antifertility potency": 250},
      {"compound": "C[C@]12CC[C@@H]3c4ccc(O)cc4CC[C@H]3[C@@H]1CC[C@@]2(O)C#C[Si](C)(C)C(Cl)Cl", "Antifertility potency": 300},
      {"compound": "CC[Si](C#C[C@]1(O)CC[C@H]2[C@@H]3CCc4cc(O)ccc4[C@H]3CC[C@@]21C)(CC)C(C)C", "Antifertility potency": 300},
      {"compound": "C[C@]12CC[C@@H]3c4ccc(O)cc4CC[C@H]3[C@@H]1CC[C@@]2(O)C#C[Si](C)(C)CCC#N", "Antifertility potency": 300},
      {"compound": "C[C@]12CC[C@@H]3c4ccc(O)cc4CC[C@H]3[C@@H]1CC[C@@]2(O)C#C[Si]1(C)CCCCC1", "Antifertility potency": 250}
    ]},
    {"organism": "Rattus norvegicus", "experiment": "Separation of antifertility from estrogenic activity in rats was measured", "assay_type": "functional", "values": [
      {"compound": "CC(C)(C)C#C[C@]1(O)CC[C@H]2[C@@H]3CCc4cc(O)ccc4[C@H]3CC[C@@]21C", "Separation": 14},
      {"compound": "CC(Cl)[Si](C)(C)C#C[C@]1(O)CC[C@H]2[C@@H]3CCc4cc(O)ccc4[C@H]3CC[C@@]21C", "note": "(some centres undefined)", "Separation": 7},
      {"compound": "CC[SiH](C#C[C@]1(O)CC[C@H]2[C@@H]3CCc4cc(O)ccc4[C@H]3CC[C@@]21C)CC", "Separation": 21},
      {"compound": "C[C@]12CC[C@@H]3c4ccc(O)cc4CC[C@H]3[C@@H]1CC[C@@]2(O)C#C[Si](C)(C)c1ccccc1", "Separation": 4.7},
      {"compound": "CCC[Si](C)(C)C#C[C@]1(O)CC[C@H]2[C@@H]3CCc4cc(O)ccc4[C@H]3CC[C@@]21C", "Separation": 14},
      {"compound": "CC[Si](C)(C#C[C@]1(O)CC[C@H]2[C@@H]3CCc4cc(O)ccc4[C@H]3CC[C@@]21C)CC", "Separation": 15},
      {"compound": "CCC(C)[Si](C)(C)C#C[C@]1(O)CC[C@H]2[C@@H]3CCc4cc(O)ccc4[C@H]3CC[C@@]21C", "note": "(some centres undefined)", "Separation": 15},
      {"compound": "CC[Si](C#C[C@]1(O)CC[C@H]2[C@@H]3CCc4cc(O)ccc4[C@H]3CC[C@@]21C)(CC)c1ccccc1", "Separation": 10},
      {"compound": "C[C@]12CC[C@@H]3c4ccc(O)cc4CC[C@H]3[C@@H]1CC[C@@]2(O)C#C[Si](C)(C)CCCCl", "Separation": 8},
      {"compound": "C=C([C@]1(O)CC[C@H]2[C@@H]3CCc4cc(O)ccc4[C@H]3CC[C@@]21C)[Si](CC)(CC)CC", "Separation": 8},
      {"compound": "CC[Si](C#C[C@]1(O)CC[C@H]2[C@@H]3CCc4cc(O)ccc4[C@H]3CC[C@@]21C)(CC)CC", "Separation": 16},
      {"compound": "CC[Si](/C=C/[C@]1(O)CC[C@H]2[C@@H]3CCc4cc(O)ccc4[C@H]3CC[C@@]21C)(CC)CC", "Separation": 30},
      {"compound": "CC(C)[Si](C)(C)C#C[C@]1(O)CC[C@H]2[C@@H]3CCc4cc(O)ccc4[C@H]3CC[C@@]21C", "Separation": 20},
      {"compound": "C=CC[Si](C)(C)C#C[C@]1(O)CC[C@H]2[C@@H]3CCc4cc(O)ccc4[C@H]3CC[C@@]21C", "Separation": 10},
      {"compound": "C[C@]12CC[C@@H]3c4ccc(O)cc4CC[C@H]3[C@@H]1CC[C@@]2(O)C#C[Si](C)(C)C(Cl)Cl", "Separation": 17},
      {"compound": "CC[Si](C#C[C@]1(O)CC[C@H]2[C@@H]3CCc4cc(O)ccc4[C@H]3CC[C@@]21C)(CC)C(C)C", "Separation": 10},
      {"compound": "C[C@]12CC[C@@H]3c4ccc(O)cc4CC[C@H]3[C@@H]1CC[C@@]2(O)C#C[Si](C)(C)CCC#N", "Separation": 8},
      {"compound": "C[C@]12CC[C@@H]3c4ccc(O)cc4CC[C@H]3[C@@H]1CC[C@@]2(O)C#C[Si]1(C)CCCCC1", "Separation": 10}
    ]},
    {"target": "Estrogen receptor (Rattus norvegicus) (UniProt P06211+Q62986)", "values": [
      {"compound": "CC(C)(C)C#C[C@]1(O)CC[C@H]2[C@@H]3CCc4cc(O)ccc4[C@H]3CC[C@@]21C", "Estrogenic potency": 0.07},
      {"compound": "CC(Cl)[Si](C)(C)C#C[C@]1(O)CC[C@H]2[C@@H]3CCc4cc(O)ccc4[C@H]3CC[C@@]21C", "note": "(some centres undefined)", "Estrogenic potency": 45},
      {"compound": "CCCC(=O)Oc1ccc2c(c1)CC[C@@H]1[C@@H]2CC[C@@]2(C)[C@H]1CC[C@]2(C#C[Si](CC)(CC)CC)OC(=O)CCC", "Estrogenic potency": 4},
      {"compound": "CCCC(=O)Oc1ccc2c(c1)CC[C@@H]1[C@@H]2CC[C@@]2(C)[C@H]1CC[C@@]2(O)C#C[Si](CC)(CC)CC", "Estrogenic potency": 35},
      {"compound": "CC[SiH](C#C[C@]1(O)CC[C@H]2[C@@H]3CCc4cc(O)ccc4[C@H]3CC[C@@]21C)CC", "Estrogenic potency": 29},
      {"compound": "C[C@]12CC[C@@H]3c4ccc(O)cc4CC[C@H]3[C@@H]1CC[C@@]2(O)C#C[Si](C)(C)c1ccccc1", "Estrogenic potency": 7},
      {"compound": "CCC[Si](C)(C)C#C[C@]1(O)CC[C@H]2[C@@H]3CCc4cc(O)ccc4[C@H]3CC[C@@]21C", "Estrogenic potency": 22},
      {"compound": "C[C@]12CC[C@@H]3c4ccc(O)cc4CC[C@H]3[C@@H]1CC[C@@]2(O)C#C[Si](c1ccccc1)(c1ccccc1)c1ccccc1", "Estrogenic potency": 0.5},
      {"compound": "CC[Si](C)(C#C[C@]1(O)CC[C@H]2[C@@H]3CCc4cc(O)ccc4[C@H]3CC[C@@]21C)CC", "Estrogenic potency": 40},
      {"compound": "CC[Si](C#C[C@]1(O)CC[C@H]2[C@@H]3CCc4cc(OC(C)=O)ccc4[C@H]3CC[C@@]21C)(CC)CC", "Estrogenic potency": 34},
      {"compound": "CCC(C)[Si](C)(C)C#C[C@]1(O)CC[C@H]2[C@@H]3CCc4cc(O)ccc4[C@H]3CC[C@@]21C", "note": "(some centres undefined)", "Estrogenic potency": 20},
      {"compound": "CC[Si](C#C[C@]1(O)CC[C@H]2[C@@H]3CCc4cc(O)ccc4[C@H]3CC[C@@]21C)(CC)c1ccccc1", "Estrogenic potency": 17},
      {"compound": "C[C@]12CC[C@@H]3c4ccc(O)cc4CC[C@H]3[C@@H]1CC[C@@]2(O)C#C[Si](C)(C)CCCCl", "Estrogenic potency": 25},
      {"compound": "C=C([C@]1(O)CC[C@H]2[C@@H]3CCc4cc(O)ccc4[C@H]3CC[C@@]21C)[Si](CC)(CC)CC", "Estrogenic potency": 0.5},
      {"compound": "CC[Si](C#C[C@]1(O)CC[C@H]2[C@@H]3CCc4cc(O)ccc4[C@H]3CC[C@@]21C)(CC)CC", "Estrogenic potency": 37},
      {"compound": "CC[Si](/C=C/[C@]1(O)CC[C@H]2[C@@H]3CCc4cc(O)ccc4[C@H]3CC[C@@]21C)(CC)CC", "Estrogenic potency": 0.04},
      {"compound": "CC[Si](C#C[C@]1(O)CC[C@H]2[C@@H]3CCc4cc(O)ccc4[C@H]3CC[C@@]21C)(C#C[C@]1(O)CC[C@H]2[C@@H]3CCc4cc(O)ccc4[C@H]3CC[C@@]21C)CC", "Estrogenic potency": 8},
      {"compound": "CC(C)[Si](C)(C)C#C[C@]1(O)CC[C@H]2[C@@H]3CCc4cc(O)ccc4[C@H]3CC[C@@]21C", "Estrogenic potency": 15},
      {"compound": "C=CC[Si](C)(C)C#C[C@]1(O)CC[C@H]2[C@@H]3CCc4cc(O)ccc4[C@H]3CC[C@@]21C", "Estrogenic potency": 24},
      {"compound": "C[C@]12CC[C@@H]3c4ccc(O)cc4CC[C@H]3[C@@H]1CC[C@@]2(O)C#C[Si](C)(C)C(Cl)Cl", "Estrogenic potency": 18},
      {"compound": "CC[Si](C#C[C@]1(O)CC[C@H]2[C@@H]3CCc4cc(O)ccc4[C@H]3CC[C@@]21C)(CC)C(C)C", "Estrogenic potency": 30},
      {"compound": "C[C@]12CC[C@@H]3c4ccc(O)cc4CC[C@H]3[C@@H]1CC[C@@]2(O)C#C[Si](C)(C)CCC#N", "Estrogenic potency": 37},
      {"compound": "C[C@]12CC[C@@H]3c4ccc(O)cc4CC[C@H]3[C@@H]1CC[C@@]2(O)C#C[Si]1(C)CCCCC1", "Estrogenic potency": 25}
    ]}
  ]
}
